Columns and labels:
FOSL1 [1] = test: Western blot, FOSL1 expression in intact cells; type: cell-based, human; settings: 10 PDAC cell lines, 12 hours
Bxpc‐3 cells [2] = test: Annexin V/PI apoptosis assay; type: cell-based, human; settings: 24 hours
In short: (§1)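 Cells were treated with a range of concentrations for 24 hours, washed with PBS, then stained with annexin V‑FITC and propidium iodide for 15 minutes in the dark. […] Early (annexin V) and late (PI) apoptotic cells are reported as percentages, mean of n = 3 with SD.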

Aspc‐1 xenograft = test: Subcutaneous xenograft model; type: in vivo, NOD‐SCID mice; settings: Aspc‐1 model; LY‐1816 20 or 40 mg/kg/d p.o.; dasatinib 40 mg/kg/d p.o.; gemcitabine 80 mg/kg once a week
In short: (§2)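 Female NOD‑SCID mice bearing s.c. right‑flank tumors (5 × 10⁶–1 × 10⁷ cells injected) were randomized at 100–200 mm³ (6–7 per group). They received test compound in 25% PEG400/5% DMSO/water by oral gavage once daily for 18 days, or vehicle. Tumors were measured by caliper every 3 days, with volume = length × width² × 0.5.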

STAT3 [3] = test: Western blot, STAT3 phosphorylation; type: cell-based, human; settings: Aspc‐1 and Bxpc‐3 cells, 12 hours
In short: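 Aspc-1 and Bxpc-3 cells were grown overnight in complete medium and treated with test compound for 12 h. Cells were lysed in RIPA buffer and protein was quantified. Lysates were run on SDS-PAGE and transferred to PVDF, then blocked 2 h in TBS-T with 5% non-fat milk. Blots were probed for pAKT Ser473, pERK Thr202/Tyr204, pSTAT3 Tyr705, the matching total proteins and β-actin. Detection was by enhanced chemiluminescence.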

Bxpc‐3 xenograft = test: Subcutaneous xenograft model; type: in vivo, NOD‐SCID mice; settings: Bxpc‐3 model; LY‐1816 20 or 40 mg/kg/d p.o.; dasatinib 40 mg/kg/d p.o.; gemcitabine 80 mg/kg once a week
In short: as §2

Bxpc‐3 cells [4] = test: Transwell invasion assay; type: cell-based, human
In short: (§3)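 Inserts were precoated with polymerized collagen type I. Cells were seeded on the insert bottom in serum‑free medium with serial dilutions of test compound or vehicle, with 10% FBS medium in the lower chamber. After one day, cells were stained with calcein‑AM and optical sections taken at 10‑μm intervals. Invasion was scored as cells moving >20 μm into collagen; n = 3, mean with SD.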

STAT3 [5] = test: Immunohistochemistry of xenograft tumor tissues; type: in vivo, NOD‐SCID mice; settings: Aspc‐1 and Bxpc‐3 models; LY‐1816 and dasatinib 40 mg/kg/d p.o., gemcitabine 80 mg/kg/wk; IHC
In short: (§4)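 Six-week-old female NOD-SCID mice received 5 × 10⁶ to 1 × 10⁷ cells s.c. in the right flank. Treatment began at about 200 mm³. Test compound (40 mg/kg/d) was given once daily by oral gavage in 25% PEG400 plus 5% DMSO in water. Tumors were resected at the end of dosing. Frozen sections were immunostained and imaged by light microscopy.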

Aspc‐1 cells [6] = test: Annexin V/PI apoptosis assay; type: cell-based, human; settings: 24 hours
In short: as §1

Aspc‐1 cells [7] = test: Transwell invasion assay; type: cell-based, human
In short: as §3

FOSL1 [8] = test: Immunohistochemistry of xenograft tumor tissues; type: in vivo, NOD‐SCID mice; settings: Aspc‐1 and Bxpc‐3 models; LY‐1816 and dasatinib 40 mg/kg/d p.o., gemcitabine 80 mg/kg/wk; IHC
In short: as §4

Bxpc‐3 cells [9] = test: Wound healing assay; type: cell-based, human; settings: 18 hours
cleaved caspase‐3 = test: Immunohistochemistry of xenograft tumor tissues; type: in vivo, NOD‐SCID mice; settings: xenograft models; LY‐1816 40 mg/kg/d p.o., gemcitabine 80 mg/kg/wk; IHC
In short: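 Aspc‑1 or Bxpc‑3 s.c. tumors in NOD‑SCID mice were dosed p.o. daily from about 200 mm³, with vehicle controls. At study end, tumors were resected. Frozen sections were immunostained and imaged by light microscopy, and cleaved caspase‑3‑positive cells were counted.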

Src [10] = target: Src (Homo sapiens, UniProt P12931); type: cell-based; settings: 10 PDAC cell lines; 12 hours; western blot
Sequence of Src (Homo sapiens, UniProt P12931) (P12931 whole entry): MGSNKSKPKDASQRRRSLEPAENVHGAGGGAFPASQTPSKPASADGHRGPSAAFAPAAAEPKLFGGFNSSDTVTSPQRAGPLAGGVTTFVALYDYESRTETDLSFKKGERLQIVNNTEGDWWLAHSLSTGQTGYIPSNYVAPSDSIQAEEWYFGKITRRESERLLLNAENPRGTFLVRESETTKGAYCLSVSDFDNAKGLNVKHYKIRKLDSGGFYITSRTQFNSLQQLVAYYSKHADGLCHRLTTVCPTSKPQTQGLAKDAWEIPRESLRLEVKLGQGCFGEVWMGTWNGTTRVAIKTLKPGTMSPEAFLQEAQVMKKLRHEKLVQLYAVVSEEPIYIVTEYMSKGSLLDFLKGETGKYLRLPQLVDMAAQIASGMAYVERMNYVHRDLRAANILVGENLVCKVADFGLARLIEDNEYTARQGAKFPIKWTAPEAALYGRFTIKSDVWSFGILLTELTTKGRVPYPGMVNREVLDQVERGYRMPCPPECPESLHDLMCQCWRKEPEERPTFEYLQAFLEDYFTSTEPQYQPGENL

Src [11] = test: Immunohistochemistry of xenograft tumor tissues; type: in vivo, NOD‐SCID mice; settings: Aspc‐1 and Bxpc‐3 models; LY‐1816 and dasatinib 40 mg/kg/d p.o., gemcitabine 80 mg/kg/wk; IHC
Aspc‐1 cells [12] = test: Wound healing assay; type: cell-based, human; settings: 18 hours

SMILES | FOSL1 expression (FOSL1 [1]) | apoptosis (annexin V and PI‐positive populations) (Bxpc‐3 cells [2]) | antitumor activity (Aspc‐1 xenograft) | phosphorylation of STAT3 (STAT3 [3]) | antitumor activity (Bxpc‐3 xenograft) | cell invasion (Bxpc‐3 cells [4]) | phosphorylation of STAT3 in tumor tissues (STAT3 [5]) | apoptosis (annexin V and PI‐positive populations) (Aspc‐1 cells [6]) | cell invasion (Aspc‐1 cells [7]) | expression of FOSL1 in tumor tissues (FOSL1 [8]) | cell migration (Bxpc‐3 cells [9]) | cleaved caspase‐3 stain in tumor tissues (cleaved caspase‐3) | phosphorylation of Src (Src [10]) | phosphorylation of Src in tumor tissues (Src [11]) | cell migration (Aspc‐1 cells [12])
Cc1nc(Nc2ncc(C(=O)Nc3c(C)cccc3Cl)s2)cc(N2CCN(CCO)CC2)n1 [dasatinib] | slight influence on FOSL1 expression | also could induce apoptosis | also showed antitumor activities | very weak or no impact on the phosphorylation of STAT3 | also showed antitumor activities | poor ability to block cell invasion | very weak or no influence on the phosphorylation of STAT3 or the expression of FOSL1 | also could induce apoptosis | poor ability to block cell invasion | very weak or no influence on the phosphorylation of STAT3 or the expression of FOSL1 | – | – | – | – | –
Nc1ccn([C@@H]2O[C@H](CO)[C@@H](O)C2(F)F)c(=O)n1 [gemcitabine, reference compound] | little inhibitory effect against Src and FOSL1 expression | also could induce apoptosis | also showed antitumor activities | – | also showed antitumor activities | poor ability to block cell invasion | did not evidently inhibit the activities of Src or STAT3, nor FOSL1 expression | also could induce apoptosis | poor ability to block cell invasion | did not evidently inhibit the activities of Src or STAT3, nor FOSL1 expression | very weak activity in blocking cell migration | increase in the number of cleaved caspase‐3‐positive cells | little inhibitory effect against Src and FOSL1 expression | did not evidently inhibit the activities of Src or STAT3, nor FOSL1 expression | very weak activity in blocking cell migration

From article PMC6447837 (Cancer Science, 2019)
